# What was measured:
# [1] = biological target: Tyrosine-protein kinase Yes (Homo sapiens) (UniProt P07947); experiment: Inhibition of wild-type human partial length YES (T257 to L543 residues) expressed in Escherichia coli BL21 assessed as residual activity at 1000 nM after 30 mins by Kinomescan method relative to control
# [2] = biological target: SRSF protein kinase 3 (Homo sapiens) (UniProt Q9UPE1); experiment: Inhibition of wild-type human partial length SRPK3 (P41 to P567 residues) expressed in Escherichia coli BL21 assessed as residual activity at 1000 nM after 30 mins by Kinomescan method relative to control
# [3] = biological target: Tyrosine-protein kinase Blk (Homo sapiens) (UniProt P51451); experiment: Inhibition of wild-type human partial length BLK (G211 to L503 residues) expressed in Escherichia coli BL21 assessed as residual activity at 1000 nM after 30 mins by Kinomescan method relative to control
# [4] = biological target: Myosin-IIIb (Homo sapiens) (UniProt Q8WXR4); experiment: Inhibition of wild-type human partial length MYO3B (M1 to D357 residues) expressed in Escherichia coli BL21 assessed as residual activity at 1000 nM after 30 mins by Kinomescan method relative to control
# [5] = biological target: Serine/threonine-protein kinase MARK1 (Homo sapiens) (UniProt Q9P0L2); experiment: Inhibition of wild-type human partial length MARK1 (Q30 to T341 residues) expressed in Escherichia coli BL21 assessed as residual activity at 1000 nM after 30 mins by Kinomescan method relative to control
# [6] = system: Hepatocyte growth factor receptor (Homo sapiens), P08581 [Y1235D]; experiment: Inhibition of human partial length MET Y1235D mutant (D1010 to S1367 residues) expressed in Escherichia coli BL21 assessed as residual activity at 1000 nM after 30 mins by Kinomescan method relative to control
# Procedure, shortened: (§1)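 KINOMEscan binding panel of 456 kinases, with the test compound at a single concentration of 1 µM. Read-out is Percent Control.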
# [7] = biological target: Testis-specific serine/threonine-protein kinase 1 (Homo sapiens) (UniProt Q9BXA7); experiment: Inhibition of wild-type human full length TSSK1B (M1 to Q367 residues) expressed in Escherichia coli BL21 assessed as residual activity at 1000 nM after 30 mins by Kinomescan method relative to control
# [8] = biological target: Ephrin type-B receptor 4 (Homo sapiens) (UniProt P54760); experiment: Inhibition of wild-type human partial length EPHB4 (H585 to G892 residues) expressed in Escherichia coli BL21 assessed as residual activity at 1000 nM after 30 mins by Kinomescan method relative to control
# [9] = biological target: Mitogen-activated protein kinase 3 (Homo sapiens) (UniProt P27361); experiment: Inhibition of wild-type human full length ERK1 (M1 to P379 residues) expressed in Escherichia coli BL21 assessed as residual activity at 1000 nM after 30 mins by Kinomescan method relative to control
# Procedure, shortened: (§2)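 Single-concentration screen at 1 µM across a 456-kinase KINOMEscan panel. The read-out is Percent Control for each kinase.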
# [10] = system: Receptor-type tyrosine-protein kinase FLT3 (Homo sapiens), P36888 [R834Q]; experiment: Inhibition of human partial length FLT3 R834Q mutant (V592 to Y969 residues) expressed in HEK293 cells assessed as residual activity at 1000 nM after 30 mins by Kinomescan method relative to control; format: cell-based; procedure, shortened: as §1
# [11] = biological target: Serine/threonine-protein kinase 17B (Homo sapiens) (UniProt O94768); experiment: Inhibition of wild-type human full length DRAK2 (M1 to C372 residues) expressed in Escherichia coli BL21 assessed as residual activity at 1000 nM after 30 mins by Kinomescan method relative to control; procedure, shortened: as §2
# [12] = biological target: Ribosomal protein S6 kinase alpha-2 (Homo sapiens) (UniProt Q15349); experiment: Inhibition of wild-type human partial length C-terminal RSK2 kinase domain 2 (V402 to S715 residues) expressed in HEK293 cells assessed as residual activity at 1000 nM after 30 mins by Kinomescan method relative to control; format: cell-based
# [13] = biological target: Mitogen-activated protein kinase kinase kinase 20 (Homo sapiens) (UniProt Q9NYL2); experiment: Inhibition of wild-type human partial length ZAK (M1 to L331 residues) expressed in Escherichia coli BL21 assessed as residual activity at 1000 nM after 30 mins by Kinomescan method relative to control
# [14] = biological target: Cyclin-dependent kinase 17 (Homo sapiens) (UniProt Q00537); experiment: Inhibition of wild-type human full length PCTK2 (M1 to F523 residues) expressed in Escherichia coli BL21 assessed as residual activity at 1000 nM after 30 mins by Kinomescan method relative to control; procedure, shortened: as §2
# [15] = biological target: Myosin light chain kinase (Homo sapiens) (UniProt Q32MK0); experiment: Inhibition of wild-type human partial length MLCK (D488 to K800 residues) expressed in Escherichia coli BL21 assessed as residual activity at 1000 nM after 30 mins by Kinomescan method relative to control
# [16] = biological target: Serine/threonine-protein kinase PLK3 (Homo sapiens) (UniProt Q9H4B4); experiment: Inhibition of wild-type human partial length PLK3 (A42 to L334 residues) expressed in HEK293 cells assessed as residual activity at 1000 nM after 30 mins by Kinomescan method relative to control; format: cell-based
# [17] = biological target: Dual specificity protein kinase CLK2 (Homo sapiens) (UniProt P49760); experiment: Inhibition of wild-type human partial length CLK2 (D144 to R498 residues) expressed in Escherichia coli BL21 assessed as residual activity at 1000 nM after 30 mins by Kinomescan method relative to control
# [18] = biological target: Serine/threonine-protein kinase ICK (Homo sapiens) (UniProt Q9UPZ9); experiment: Inhibition of wild-type human partial length ICK (M1 to P314 residues) expressed in HEK293 cells assessed as residual activity at 1000 nM after 30 mins by Kinomescan method relative to control; format: cell-based
# [19] = biological target: MAP kinase-activated protein kinase 2 (Homo sapiens) (UniProt P49137); experiment: Inhibition of wild-type human partial length MAPKAPK2 (V48 to D345 residues) expressed in Escherichia coli BL21 assessed as residual activity at 1000 nM after 30 mins by Kinomescan method relative to control
# [20] = biological target: cAMP-dependent protein kinase catalytic subunit beta (Homo sapiens) (UniProt P22694); experiment: Inhibition of wild-type human full length PKAC-beta (M1 to F351 residues) expressed in Escherichia coli BL21 assessed as residual activity at 1000 nM after 30 mins by Kinomescan method relative to control
# Procedure, shortened: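 Single-concentration screen at 1 µM against a 456-kinase panel (KINOMEscan). Read-out is Percent Control for each kinase. Across the 403 non-mutant kinases, an S(35) selectivity score was derived as the fraction of kinases with Percent Control < 35.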
# [21] = biological target: RAF proto-oncogene serine/threonine-protein kinase (Homo sapiens) (UniProt P04049); experiment: Inhibition of wild-type human partial length RAF1 (I330 to T640 residues) expressed in Escherichia coli BL21 assessed as residual activity at 1000 nM after 30 mins by Kinomescan method relative to control
# Ephrin type-B receptor 4 (Homo sapiens), sequence (P54760 whole entry, the tested form may be a part): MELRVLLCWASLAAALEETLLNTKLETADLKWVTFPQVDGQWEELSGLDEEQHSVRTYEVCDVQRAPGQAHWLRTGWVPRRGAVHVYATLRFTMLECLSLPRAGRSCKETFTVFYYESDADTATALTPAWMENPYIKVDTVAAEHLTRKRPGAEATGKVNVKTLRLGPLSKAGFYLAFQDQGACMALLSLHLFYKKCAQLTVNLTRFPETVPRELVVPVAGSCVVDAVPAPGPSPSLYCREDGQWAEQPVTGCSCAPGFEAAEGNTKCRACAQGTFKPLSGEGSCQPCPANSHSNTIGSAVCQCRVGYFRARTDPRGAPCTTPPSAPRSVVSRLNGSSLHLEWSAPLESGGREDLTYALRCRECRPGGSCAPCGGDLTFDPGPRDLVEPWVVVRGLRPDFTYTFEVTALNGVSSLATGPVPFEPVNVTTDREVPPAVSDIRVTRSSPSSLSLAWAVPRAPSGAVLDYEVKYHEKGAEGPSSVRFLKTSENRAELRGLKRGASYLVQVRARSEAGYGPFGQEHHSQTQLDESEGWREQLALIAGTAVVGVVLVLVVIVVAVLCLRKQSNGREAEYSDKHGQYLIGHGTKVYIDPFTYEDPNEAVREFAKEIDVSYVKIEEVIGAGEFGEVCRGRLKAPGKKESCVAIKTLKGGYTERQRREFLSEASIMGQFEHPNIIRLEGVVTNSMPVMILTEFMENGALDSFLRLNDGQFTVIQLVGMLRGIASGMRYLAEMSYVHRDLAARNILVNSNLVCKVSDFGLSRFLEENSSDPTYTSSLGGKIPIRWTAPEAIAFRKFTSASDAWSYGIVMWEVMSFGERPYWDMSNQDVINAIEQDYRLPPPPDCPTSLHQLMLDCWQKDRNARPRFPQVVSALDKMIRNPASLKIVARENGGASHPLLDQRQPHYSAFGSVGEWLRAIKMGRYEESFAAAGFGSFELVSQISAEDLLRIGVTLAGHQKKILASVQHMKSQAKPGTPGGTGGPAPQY
# Mitogen-activated protein kinase 3 (Homo sapiens), sequence (P27361 whole entry, the tested form may be a part): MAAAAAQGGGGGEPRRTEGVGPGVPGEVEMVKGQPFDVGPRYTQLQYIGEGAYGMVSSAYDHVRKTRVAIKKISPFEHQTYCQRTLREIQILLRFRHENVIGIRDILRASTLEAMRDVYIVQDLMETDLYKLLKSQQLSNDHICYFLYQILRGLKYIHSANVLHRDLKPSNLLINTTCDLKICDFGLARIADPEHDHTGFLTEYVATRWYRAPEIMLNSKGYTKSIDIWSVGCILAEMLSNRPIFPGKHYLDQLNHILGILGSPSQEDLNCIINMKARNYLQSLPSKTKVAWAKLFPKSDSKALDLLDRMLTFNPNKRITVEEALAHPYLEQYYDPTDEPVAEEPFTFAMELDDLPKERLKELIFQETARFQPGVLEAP
# Tyrosine-protein kinase Yes (Homo sapiens), sequence (P07947 2-543 limits assumed): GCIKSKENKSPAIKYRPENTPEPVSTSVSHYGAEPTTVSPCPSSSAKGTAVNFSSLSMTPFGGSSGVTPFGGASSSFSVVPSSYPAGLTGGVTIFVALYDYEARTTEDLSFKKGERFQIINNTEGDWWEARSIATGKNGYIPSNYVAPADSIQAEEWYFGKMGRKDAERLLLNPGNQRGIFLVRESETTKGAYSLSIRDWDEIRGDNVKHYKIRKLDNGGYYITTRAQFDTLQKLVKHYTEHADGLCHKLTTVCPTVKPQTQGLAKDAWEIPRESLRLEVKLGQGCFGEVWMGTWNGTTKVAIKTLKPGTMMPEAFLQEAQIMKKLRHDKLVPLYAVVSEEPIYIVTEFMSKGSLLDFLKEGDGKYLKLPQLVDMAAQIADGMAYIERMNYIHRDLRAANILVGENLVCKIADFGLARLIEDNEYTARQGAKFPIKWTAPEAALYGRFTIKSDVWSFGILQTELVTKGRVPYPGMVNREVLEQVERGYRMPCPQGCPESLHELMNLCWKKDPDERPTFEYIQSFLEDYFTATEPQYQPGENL
# Myosin light chain kinase (Homo sapiens), sequence (Q32MK0 whole entry, the tested form may be a part): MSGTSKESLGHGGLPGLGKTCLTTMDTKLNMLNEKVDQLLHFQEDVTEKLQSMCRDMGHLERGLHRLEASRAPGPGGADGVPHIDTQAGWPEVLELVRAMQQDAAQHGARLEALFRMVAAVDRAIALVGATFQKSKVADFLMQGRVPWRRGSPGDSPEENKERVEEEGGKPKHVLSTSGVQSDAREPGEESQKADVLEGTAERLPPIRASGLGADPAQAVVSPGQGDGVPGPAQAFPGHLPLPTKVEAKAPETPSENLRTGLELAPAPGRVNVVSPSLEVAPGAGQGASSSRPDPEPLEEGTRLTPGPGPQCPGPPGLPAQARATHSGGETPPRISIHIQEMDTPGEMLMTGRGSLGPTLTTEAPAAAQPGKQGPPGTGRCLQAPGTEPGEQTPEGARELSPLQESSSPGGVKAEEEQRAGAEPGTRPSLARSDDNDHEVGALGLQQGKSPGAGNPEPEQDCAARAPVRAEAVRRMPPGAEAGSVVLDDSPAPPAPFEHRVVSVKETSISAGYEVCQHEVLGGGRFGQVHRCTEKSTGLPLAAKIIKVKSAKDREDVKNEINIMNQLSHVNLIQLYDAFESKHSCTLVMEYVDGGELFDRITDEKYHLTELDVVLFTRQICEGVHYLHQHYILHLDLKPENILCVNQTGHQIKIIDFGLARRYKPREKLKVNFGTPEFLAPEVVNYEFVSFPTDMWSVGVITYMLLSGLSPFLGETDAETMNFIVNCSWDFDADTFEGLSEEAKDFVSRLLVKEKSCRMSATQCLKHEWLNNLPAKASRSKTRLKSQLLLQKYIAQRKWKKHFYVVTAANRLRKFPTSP
# Testis-specific serine/threonine-protein kinase 1 (Homo sapiens), sequence (Q9BXA7 whole entry, the tested form may be a part): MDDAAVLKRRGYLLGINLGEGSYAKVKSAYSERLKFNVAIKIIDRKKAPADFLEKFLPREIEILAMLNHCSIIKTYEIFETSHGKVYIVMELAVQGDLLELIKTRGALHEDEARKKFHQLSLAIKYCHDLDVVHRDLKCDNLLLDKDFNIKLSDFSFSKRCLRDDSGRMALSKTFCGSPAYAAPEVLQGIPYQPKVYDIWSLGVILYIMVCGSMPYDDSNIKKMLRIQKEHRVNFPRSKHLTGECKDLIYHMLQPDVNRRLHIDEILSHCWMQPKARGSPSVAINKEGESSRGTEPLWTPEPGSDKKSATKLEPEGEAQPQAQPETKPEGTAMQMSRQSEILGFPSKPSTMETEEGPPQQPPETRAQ
# Tyrosine-protein kinase Blk (Homo sapiens), sequence (P51451 2-505 limits assumed): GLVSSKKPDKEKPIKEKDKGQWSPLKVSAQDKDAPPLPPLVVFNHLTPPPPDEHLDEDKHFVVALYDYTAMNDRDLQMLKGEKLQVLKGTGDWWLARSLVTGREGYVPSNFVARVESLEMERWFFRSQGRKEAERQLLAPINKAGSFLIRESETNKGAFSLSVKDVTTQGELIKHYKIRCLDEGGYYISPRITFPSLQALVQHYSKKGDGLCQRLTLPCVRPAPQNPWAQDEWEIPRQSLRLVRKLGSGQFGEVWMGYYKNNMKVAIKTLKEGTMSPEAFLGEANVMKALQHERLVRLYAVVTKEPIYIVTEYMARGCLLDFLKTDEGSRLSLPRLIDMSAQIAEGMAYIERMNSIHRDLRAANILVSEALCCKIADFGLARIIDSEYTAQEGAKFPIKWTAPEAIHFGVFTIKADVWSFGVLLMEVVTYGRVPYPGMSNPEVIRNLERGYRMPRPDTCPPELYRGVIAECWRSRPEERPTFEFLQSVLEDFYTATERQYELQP
# Ribosomal protein S6 kinase alpha-2 (Homo sapiens), sequence (Q15349 whole entry, the tested form may be a part): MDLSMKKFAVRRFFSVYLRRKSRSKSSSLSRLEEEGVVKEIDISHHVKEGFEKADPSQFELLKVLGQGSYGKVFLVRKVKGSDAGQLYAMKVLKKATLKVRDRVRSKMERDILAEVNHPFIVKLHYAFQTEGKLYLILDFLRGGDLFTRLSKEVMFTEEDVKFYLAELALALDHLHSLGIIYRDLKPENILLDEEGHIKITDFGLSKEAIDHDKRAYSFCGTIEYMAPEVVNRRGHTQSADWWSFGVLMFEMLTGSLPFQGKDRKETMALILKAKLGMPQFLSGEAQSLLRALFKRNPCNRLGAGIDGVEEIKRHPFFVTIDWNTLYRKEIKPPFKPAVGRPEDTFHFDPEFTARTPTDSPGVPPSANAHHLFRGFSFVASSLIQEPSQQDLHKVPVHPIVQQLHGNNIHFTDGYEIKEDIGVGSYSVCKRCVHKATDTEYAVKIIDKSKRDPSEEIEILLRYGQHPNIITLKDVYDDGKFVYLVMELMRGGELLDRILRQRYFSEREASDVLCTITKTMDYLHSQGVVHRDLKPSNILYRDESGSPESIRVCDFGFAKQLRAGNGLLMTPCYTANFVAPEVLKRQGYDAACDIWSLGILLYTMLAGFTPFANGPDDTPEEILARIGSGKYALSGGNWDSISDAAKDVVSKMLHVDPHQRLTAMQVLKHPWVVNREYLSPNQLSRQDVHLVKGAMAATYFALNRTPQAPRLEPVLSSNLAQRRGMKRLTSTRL
# Cyclin-dependent kinase 17 (Homo sapiens), sequence (Q00537 whole entry, looked up, the tested form may be a part): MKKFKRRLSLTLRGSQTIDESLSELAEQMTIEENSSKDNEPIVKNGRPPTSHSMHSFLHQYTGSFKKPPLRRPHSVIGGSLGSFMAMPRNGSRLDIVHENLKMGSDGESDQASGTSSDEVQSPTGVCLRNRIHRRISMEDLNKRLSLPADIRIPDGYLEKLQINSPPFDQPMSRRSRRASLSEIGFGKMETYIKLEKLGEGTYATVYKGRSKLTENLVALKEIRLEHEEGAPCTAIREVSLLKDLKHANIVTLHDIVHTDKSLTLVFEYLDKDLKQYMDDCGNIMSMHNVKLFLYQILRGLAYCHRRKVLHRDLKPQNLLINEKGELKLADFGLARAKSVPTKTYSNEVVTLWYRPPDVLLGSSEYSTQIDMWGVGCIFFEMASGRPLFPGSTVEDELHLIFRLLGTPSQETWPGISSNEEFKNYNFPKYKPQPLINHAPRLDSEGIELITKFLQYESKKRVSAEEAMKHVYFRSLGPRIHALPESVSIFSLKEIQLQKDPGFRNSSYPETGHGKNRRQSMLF
smiles,measurement,setting,value
COc1cc(OC)c(Cl)c(N2Cc3cnc(Nc4ccc(F)cc4)nc3N(C3CCN(C(=O)/C=C/CN(C)C)CC3)C2=O)c1Cl,Activity,[1],34%
same,Activity,[2],86%
same,Activity,[3],0.6%
same,Activity,[4],100%
same,Activity,[5],99%
same,Activity,[6],100%
same,Activity,[7],89%
same,Activity,[8],100%
same,Activity,[9],100%
same,Activity,[10],96%
same,Activity,[11],99%
same,Activity,[12],96%
same,Activity,[13],98%
same,Activity,[14],90%
same,Activity,[15],99%
same,Activity,[16],99%
same,Activity,[17],100%
same,Activity,[18],100%
same,Activity,[19],99%
same,Activity,[20],95%
same,Activity,[21],96%

# — ChEMBL document CHEMBL4043093, “2-Oxo-3, 4-dihydropyrimido[4, 5-d]pyrimidinyl derivatives as new irreversible pan fibroblast growth factor receptor (FGFR) inhibitors” (Eur J Med Chem, 2017)
